Assay results pooled from the literature.
Compare with care: the assays were run in different laboratories.
MAPK14: Mitogen-activated protein kinase 14 (MAPK14, Homo sapiens, UniProt Q16539)
MAPK14 T106M: Mitogen-activated protein kinase 14 (MAPK14, Homo sapiens, UniProt Q16539, T106M)

For `N#CCCc1ccc2c(c1)-c1[nH]c3ccc([N+](=O)[O-])cc3c1CC(=O)N2`, the remaining signal was 91.8% (MAPK14; cell-free assay; 0.5 µM).
`CNC(=O)c1cc(Oc2ccc(NC(=O)Nc3ccc(Cl)c(C(F)(F)F)c3)cc2)ccn1` has an inhibition of 90% (MAPK14 T106M; enzyme activity; inhibitor; 10 µM).
For `O=C(NC[C@@H]1[C@H]2CN(C(=O)OCc3cc(C(F)(F)F)cc(C(F)(F)F)c3)C[C@@H]12)c1ccc2[nH]nnc2c1`, the remaining binding was 100% (MAPK14; cell-free assay; competition with immobilised ligand; 1 µM).
`Cc1ccc(Nc2nccc(N(C)c3ccc4c(C)n(C)nc4c3)n2)cc1S(N)(=O)=O` has an inhibition of 6% (MAPK14; enzyme activity; inhibitor; 0.3 µM).
The remaining signal of `Nc1ncnc2occ(-c3ccc(NC(=O)Nc4cc(C(F)(F)F)ccc4F)cc3)c12` is reported as 0% (MAPK14; cell-free assay; inhibitor; 20 µM).
For `CN([C@@H]1CCc2c(CC(=O)O)c3cc(S(C)(=O)=O)ccc3n2C1)S(=O)(=O)c1ccc(F)cc1`, the remaining binding was 100% (MAPK14; cell-free assay; competition with immobilised ligand; 1 µM).
`COc1cc(Nc2cnc(C#N)c(O[C@H](C)CN(C)C)n2)ncc1-c1cnn(C)c1` gave a remaining activity of 85% (MAPK14; enzyme activity; inhibitor; radiometric; 10 µM).
With `CSc1cccnc1N1CCN(Cc2nc3ccccc3[nH]2)CC1` the remaining binding was 100% (MAPK14; cell-free assay; competition with immobilised ligand; 1 µM).
`c1nc2c(Nc3ccc4c(c3)OCCO4)nc(Nc3ccc4c(c3)OCCO4)nc2[nH]1` has an activity vs control of 90% (MAPK14; enzyme activity; inhibitor; 10 µM).
For `CN(C)C1CCN(CC#Cc2nn(C3CCCC3)c3nc(NCc4ccccc4)ncc23)C1` (stereo not drawn), the inhibition was 4% (MAPK14; enzyme activity; inhibitor; FRET; 10 µM).
For `FC(F)c1nc2ccccc2n1-c1nc(N2CCOCC2)nc(N2CCOCC2)n1`, the remaining activity was 89% (MAPK14; enzyme activity; inhibitor; 10 µM).
`CCN(CC)CCNC(=O)c1c(C)[nH]c(/C=C2\C(=O)Nc3ccc(F)cc32)c1C` gave an inhibition of 5% (MAPK14 T106M; enzyme activity; inhibitor; 0.3 µM).
For `CN(c1ccnc(CNc2nc(Nc3ccc4c(c3)CC(=O)N4)ncc2C(F)(F)F)n1)S(C)(=O)=O`, the remaining binding was 92% (MAPK14; cell-free assay; competition with immobilised ligand; 1 µM).
`Oc1ccc(-c2nc(-c3ccncc3)c(-c3ccc(F)cc3)[nH]2)cc1` gave a remaining signal of 7.42% (MAPK14; cell-free assay; 0.5 µM).
`CC(C)(C)c1nc2c(s1)c1nc(N)ncc1c1ccc(NS(=O)(=O)c3c(F)cccc3F)c(F)c12` gave a remaining activity of 96% (MAPK14; enzyme activity; inhibitor; radiometric; 1 µM).
`CC1=C(C#N)[C@@H](c2ccc3[nH]nc(C)c3c2)C(C#N)=C(c2ccc(Cl)cc2)N1` has a remaining binding of 100% (MAPK14; cell-free assay; competition with immobilised ligand; 1 µM).
`Cc1ccc(NC(=O)c2ccc(C)c(C(F)(F)F)c2)cc1C#Cc1nn(C2CCC(O)CC2)c2ncnc(N)c12` (stereo not drawn) has a remaining activity of 88% (MAPK14 T106M; enzyme activity; inhibitor; 10 µM).
With `CC(C)(O)c1cncc(-c2nc3ccc(F)cc3n2C2CC2)c1` the remaining binding was 100% (MAPK14; cell-free assay; competition with immobilised ligand; 1 µM).
For `Cc1cnc(NC2CCOCC2)nc1-n1cnc(C(=O)NC(CN)c2cc(F)cc(Cl)c2)c1` (stereo not drawn), the remaining activity was 77% (MAPK14; enzyme activity; inhibitor; radiometric; 1 µM).
`Cc1sc(C(=O)NC2COC2)cc1-n1cc(NC(=O)Nc2c(F)cccc2Cl)cn1` has a remaining activity of 93.2% (MAPK14; enzyme activity; inhibitor; 10 µM).
With `Nc1nc(NC2CCCCC2)sc1C(=O)c1ccccc1` the remaining activity was 24% (MAPK14; enzyme activity; inhibitor; 10 µM).
